Experimental data: ChEMBL document CHEMBL1135822, “Novel potent AMPA/kainate receptor antagonists: synthesis and anticonvulsant activity of a series of 2-[(4-alkylsemicarbazono)-(4-amino-phenyl)methyl]-4,5-methylenedioxyphenylacetic acid alkyl esters” (J Med Chem, 2002)

Columns and labels:
[1] = Toxicity assessed by Rotarod test (locomotor deficit) in mice.; type: organism-based; conditions: mouse, in vivo
Method in brief: (§1)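 Male Swiss mice (20–26 g), groups of 10, trained on a 3-cm rotarod at 8 rpm. Tested 30 min after ip dosing; impairment defined as failure to stay on for 2 min. TD50 by Litchfield–Wilcoxon, at least 32 animals, 95% confidence limits.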

[2] = Partition coefficient (logP); type: physicochemical; conditions: octanol/water
Method in brief: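 log P calculated with XLOGP 2.0, not measured.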

[3] = Protective index as the ratio of TD50 to ED50 (from the clonic phase of the audiogenic seizures).; conditions: for selectivity ratio: read-out: PI
Method in brief: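 Ratio of rotarod TD50 to ED50 from the clonic phase of audiogenic seizures in DBA/2 mice, both after ip dosing.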

[4] = Anticonvulsant activity against audiogenic seizures in DBA/2 mice in tonic phase; type: functional; conditions: Mus musculus
Method in brief: (§2)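 DBA/2 mice (8–12 g, 22–25 days), groups of 10, given ip doses of 3.3–200 µmol/kg in 50% DMSO/50% saline. Auditory stimulation 30 min later after 60 s habituation under a dome. Incidence of each seizure phase scored. ED50 by Litchfield–Wilcoxon, at least 32 animals, 95% confidence limits.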

Mus musculus [5] = species on record: Mus musculus; test: Anticonvulsant activity against audiogenic seizures in DBA/2 mice in clonic phase.; type: functional; method in brief: as §2
[6] = Protective index as the ratio of TD50 value to that of ED50 value (from the clonic phase of the audiogenic seizures).; type: functional
Method in brief: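 PI = TD50/ED50. TD50 from rotarod (3 cm, 8 rpm; failure to stay on for 2 min) in male Swiss mice 30 min after ip dosing; ED50 from clonic phase of audiogenic seizures in DBA/2 mice 30 min after ip dosing (50% DMSO/saline). Both by Litchfield–Wilcoxon, ≥32 animals each.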

[7] = Locomotion assessed by Rotarod test in mice; type: organism-based; conditions: mouse, in vivo; method in brief: as §1
Rattus norvegicus [8] = species on record: Rattus norvegicus; test: Percentage reduction of ATPA evoked currents at a concentration of 100 uM in cerebellar neurons
Rattus norvegicus [9] = species on record: Rattus norvegicus; test: Percentage reduction of KA (kainate) evoked currents at a concentration of 100 uM in cerebellar neurons
[10] = Percentage reduction of KA (kainate) evoked currents at a concentration of 100 uM in cerebellar neurons; type: functional
Method in brief: (§3)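 Whole-cell voltage clamp of rat cerebellar granule neurons cultured 7 days (7–8-day-old Sprague–Dawley pups; Ara-C 10 µM from 24 h). External solution pH 7.4. KA or ATPA and test agent all applied at 100 µM by Y-tube, DMSO final below 1%. Mean ± SE of at least 10 cells.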

[11] = Percentage reduction of ATPA evoked currents at a concentration of 100 uM in cerebellar neurons; type: functional; method in brief: as §3
Mus musculus [12] = test: Anticonvulsant activity against AMPA induced seizures in DBA/2 mice after intracerebro ventricular administration at the CD97 for clonus (9.7 nmol) (95% confidence limits); type: functional; conditions: central
Rattus norvegicus [13] = species on record: Rattus norvegicus; test: Percentage reduction of ATPA evoked currents at a concentration of 100 uM in cerebellar neurons; remark: listed apart in the source
Mus musculus [14] = test: Anticonvulsant activity against audiogenic seizures in DBA/2 mice in clonic phase after 90 min intraperitoneal administration (95% confidence limit in parentheses)*indicates p<0.05; type: functional; conditions: ip, 1.5 h
Method in brief: (§4)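 Time course: DBA/2 mice (8–12 g, 22–25 days) dosed ip in 50% DMSO/50% saline and challenged with sound 15 to 120 min after dosing. Clonic phase scored; ED50 in µmol/kg by Litchfield–Wilcoxon with 95% confidence limits. Between-compound differences at each time by Litchfield–Wilcoxon (*p<0.05, **p<0.01).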

Mus musculus [15] = species on record: Mus musculus; test: Anticonvulsant activity against MES induced seizures in swiss mice in tonic phase (95% confidence limits); type: functional
Method in brief: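 Swiss mice dosed ip in 50% DMSO/50% saline, then shocked via ear-clip electrodes (50 mA, 20 ms pulse width, 35 Hz, 400 ms). Protection defined as abolition of tonic hindlimb extension. Four to five doses, 8–10 mice each; ED50 by Litchfield–Wilcoxon with 95% confidence limits.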

Mus musculus [16] = species on record: Mus musculus; test: Anticonvulsant activity against audiogenic seizures in DBA/2 mice in tonic phase (95% confidence limit in parentheses); type: functional
Method in brief: (§5)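 DBA/2 mice (8–12 g, 22–25 days old), genetically sound-susceptible, groups of 10. Dosed ip (0.1 mL/10 g) as fresh solution in 50% DMSO/50% saline, doses 3.3-200 μmol/kg; auditory stimulation after 60 s habituation under dome, at 30 min (time-course: 15–120 min post-dose).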

Mus musculus [17] = species on record: Mus musculus; test: Anticonvulsant activity against PTZ induced seizures in swiss mice in clonic phase (95% confidence limits); type: functional
Rattus norvegicus [18] = species on record: Rattus norvegicus; test: Percentage reduction of KA (kainate) evoked currents at a concentration of 100 uM in cerebellar neurons; remark: listed apart in the source
Mus musculus [19] = test: Anticonvulsant activity against KA induced seizures in DBA/2 mice at a dose of 32 mg/kg at CD97 after intraperitoneal administration (95% confidence limits); type: functional; conditions: ip
Mus musculus [20] = test: Anticonvulsant activity against AMPA induced seizures in DBA/2 mice after intracerebro ventricular administration at the CD97 for tonus (11.7 nmol) (95% confidence limits); type: functional; conditions: central
Mus musculus [21] = test: Anticonvulsant activity against audiogenic seizures in DBA/2 mice in clonic phase after 60 min intraperitoneal administration (95% confidence limit in parentheses)**indicates p<0.01; type: functional; conditions: ip, 1 h; method in brief: as §5
Mus musculus [22] = test: Anticonvulsant activity against audiogenic seizures in DBA/2 mice in clonic phase after 45 min intraperitoneal administration (95% confidence limit in parentheses)**indicates p<0.01; type: functional; conditions: ip, 0.75 h; method in brief: as §5
Mus musculus [23] = test: Anticonvulsant activity against audiogenic seizures in DBA/2 mice in clonic phase after 15 min intraperitoneal administration (95% confidence limit in parentheses); type: functional; conditions: ip, 0.25 h; method in brief: as §4
Mus musculus [24] = test: Anticonvulsant activity against audiogenic seizures in DBA/2 mice in clonic phase after 30 min intraperitoneal administration (95% confidence limit in parentheses)**indicates p<0.01; type: functional; conditions: ip, 0.5 h; method in brief: as §5
Mus musculus [25] = test: Anticonvulsant activity against audiogenic seizures in DBA/2 mice in clonic phase after 120 min intraperitoneal administration (95% confidence limit in parentheses); type: functional; conditions: ip, 2 h; method in brief: as §4

logP ([2]; read-out: logP) | Structure (SMILES) | TD50 [1] [µmol/kg] | selectivity ratio [3] | ED50 [4] [µmol/kg] | ED50 (Mus musculus [5]) [µmol/kg] | also measured
3.67 | CCCOC(=O)Cc1cc2c(cc1/C(=N/NC(=O)NCC)c1ccc(N)cc1)OCO2 | 187 | 3.4 | 40.3 | 55.5 | –
3.31 | CCNC(=O)N/N=C(\c1ccc(N)cc1)c1cc2c(cc1CC(=O)OCC)OCO2 | 227 | 2.7 | 60.8 | 84.4 | –
2.77 | CCCNC(=O)N1N=C(c2ccc(N)cc2)c2cc3c(cc2CC1=O)OCO3 | 182 | 2.6 | – | – | –
1.99 | CNC(=O)N1N=C(c2ccc(N)cc2)c2cc3c(cc2CC1=O)OCO3 | – | – | – | – | PI [6]: 3.9; TD50 [7]: 48.6 µmol/kg; Reduction (Rattus norvegicus [8]): 50%
2.89 | CCNC(=O)N/N=C(\c1ccc(N)cc1)c1cc2c(cc1CC(=O)OC)OCO2 | 113 | 3.7 | 32.8 | 30.3 | –
3.81 | CCCCOC(=O)Cc1cc2c(cc1/C(=N/NC(=O)NC)c1ccc(N)cc1)OCO2 | 179 | 2.7 | 39.8 | 66.2 | –
3.24 | CCCNC(=O)N/N=C(\c1ccc(N)cc1)c1cc2c(cc1CC(=O)OC)OCO2 | 177 | 3.1 | 42.8 | 57.1 | –
3.34 | CCCCNC(=O)N1N=C(c2ccc(N)cc2)c2cc3c(cc2CC1=O)OCO3 | 108 | 2.8 | – | – | –
1.82 | CNC(=O)NC(=O)Cc1cc2c(cc1C(=O)c1ccc(N)cc1)OCO2 | 134 | 3.4 | 28.9 | 39.5 | –
2.23 | CNC(=O)NC(=O)Cc1cc2c(cc1Cc1ccc(N)cc1)OCO2 | 33.3 | 3.6 | 7.65 | 9.28 | Reduction [10]: 54%; Reduction [11]: 32%
4.24 | CCCCOC(=O)Cc1cc2c(cc1/C(=N/NC(=O)NCC)c1ccc(N)cc1)OCO2 | 117 | 2.2 | 38.7 | 53.1 | –
3.24 | CCCOC(=O)Cc1cc2c(cc1/C(=N/NC(=O)NC)c1ccc(N)cc1)OCO2 | 68.5 | 3.8 | 8.93 | 18 | –
1.09 | CNC(=O)NC(=O)Cc1ccc2c(c1)OCO2 | 219 | 2.5 | 74.4 | 87.8 | –
2.99 | CNC(=O)N/N=C(\c1ccc(N)cc1)c1cc2c(cc1CC(=O)OC)OCO2 (stereo in doubt; 29) | 38.6 | 3.7 | 9.51 | 10.4 | –
2.58 | Nc1ccc(C2=NNC(=O)Cc3cc4c(cc32)OCO4)cc1 | – | 6.3 | – | – | Reduction (Rattus norvegicus [8]): 94%
2.41 | CCNC(=O)N1N=C(c2ccc(N)cc2)c2cc3c(cc2CC1=O)OCO3 | 134 | 3.8 | – | – | –
2.68 | COC(=O)Cc1cc2c(cc1Cc1ccc(N)cc1)OCO2 | 169 | 3.1 | 47.7 | 54.3 | –
– | CNC(=O)N/N=C(\c1ccc(N)cc1)c1cc2c(cc1CC(=O)OC)OCO2 (stereo in doubt; 10) | – | – | – | – | ED50 (Mus musculus [12]): 13.9 µmol/kg; Reduction (Rattus norvegicus [13]): 75%; ED50 (Mus musculus [14]): 25.5 µmol/kg; ED50 (Mus musculus [15]): 15.7 µmol/kg; ED50 (Mus musculus [16]): 4.62 µmol/kg; logP [2]: 2.46; ED50 (Mus musculus [17]): 14.7 µmol/kg; Reduction (Rattus norvegicus [18]): 60%; ED50 (Mus musculus [19]): 16.6 µmol/kg; ED50 (Mus musculus [20]): 8.9 µmol/kg; PI [3]: 3.6; ED50 (Mus musculus [21]): 10.2 µmol/kg; TD50 [7]: 28.3 µmol/kg; ED50 (Mus musculus [22]): 7.75 µmol/kg; ED50 (Mus musculus [23]): 24.1 µmol/kg; ED50 (Mus musculus [24]): 7.87 µmol/kg; ED50 (Mus musculus [25]): 36.8 µmol/kg
3.81 | CCCCNC(=O)N/N=C(\c1ccc(N)cc1)c1cc2c(cc1CC(=O)OC)OCO2 | 188 | 2.9 | 38.2 | 65 | –
2.89 | CCOC(=O)Cc1cc2c(cc1/C(=N/NC(=O)NC)c1ccc(N)cc1)OCO2 | 95.1 | 3.3 | 10.9 | 28.8 | –

Structure (SMILES) | logP ([2]; read-out: logP) | TD50 [1] [µmol/kg] | selectivity ratio [3] | ED50 [4] [µmol/kg] | ED50 (Mus musculus [5]) [µmol/kg] | also measured
CC1=NN=C(c2ccc(N)cc2)c2cc3c(cc2C1)OCO3 [GYKI-52466] | 3.51 | – | 2.1 | – | – | Reduction (Rattus norvegicus [9]): 47%; Reduction (Rattus norvegicus [8]): 45%
